ChEMBL document CHEMBL3272234, “Analgesic agents. 3. New bridged aminotetralins” (1976)
Calls of active or inactive are those of the source. The calls are words filed in the database; no cut-off is given here.

What was measured:
Rattus norvegicus [1] = species on record: Rattus norvegicus; assay: Analgesic activity in Charles River rat by tail flick test relative to morphine; type: functional
Method in brief: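 Rats (groups of six or ten) dosed ip in aqueous solution or Tween-80 suspension, with doses as mg base/kg. Potency expressed relative to morphine, which was taken as unity. Some estimates were based on two doses.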

Rattus norvegicus [2] = assay: Analgesic activity in ip dosed Charles River rat by tail flick test; type: functional
Method in brief: (§1)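 Dosed intraperitoneally as aqueous solutions or Tween-80 suspensions to groups of six or ten rats. Doses expressed as mg base/kg. Read-out recorded as the number of rats showing analgesia over the number tested at each dose.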

Rattus norvegicus [3] = assay: Analgesic activity in po dosed Charles River rat by tail flick test; type: functional
Method in brief: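 Oral dosing of rats, with doses calculated as mg base/kg. Read-out recorded as the number of rats showing analgesia over the number tested.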

Rattus norvegicus [4] = assay: Analgesic activity in Charles River rat at 50 mg/kg, ip by tail flick test; type: functional, organism-based; design: dose 50 mg/kg; method in brief: as §1
Rattus norvegicus [5] = assay: Analgesic activity in Charles River rat at 25 mg/kg, ip by tail flick test; type: functional, organism-based; design: dose 25 mg/kg; method in brief: as §1

Compound	Ratio (Rattus norvegicus [1])	ED50 (Rattus norvegicus [2])	ED50 (Rattus norvegicus [3])	Activity (Rattus norvegicus [4])	Activity (Rattus norvegicus [5])
Br.C[C@@]12CCCCC(Cc3ccc(O)cc31)[C@@H]2N	0.6	7.4 mg/kg	–	–	–
Br.C[C@@]12Cc3ccccc3CC(Cc3ccc(O)cc31)C2N (some centres undefined)	0.35	12.5 mg/kg	–	–	–
CC[C@@]12CC=CCC(Cc3ccc(OC)cc31)[C@@H]2N.Cl	1.05	4.2 mg/kg	6.25 mg/kg	–	–
CC[C@@]12Cc3ccccc3CC(Cc3ccc(OC)cc31)C2N.Cl (some centres undefined)	–	50 mg/kg	–	–	–
C[C@@]12CCCCC(Cc3ccc(OC(=O)C4CC4)cc31)[C@@H]2N.Cl	0.81	5.5 mg/kg	16.5 mg/kg	–	–
COc1ccc2c(c1)[C@@]1(C)CCCCCC(C2)[C@@H]1N.Cl	0.44	10 mg/kg	–	–	–
COc1ccc2c(c1)[C@@]1(C)CCCCCC(C2)[C@@H]1[N+](C)(C)[O-].Cl	0.44	10 mg/kg	16.5 mg/kg	–	–
COc1ccc2c(c1)[C@@]1(C)CC=CCC(C2)[C@@H]1N.Cl	0.27	16.5 mg/kg	6.25 mg/kg	–	–
COc1ccc2c(c1)[C@@]1(C)CC=CCC(C2)[C@@H]1N(C)C.Cl	–	50 mg/kg	–	inactive	–
CN1CC[C@]23c4c5ccc(O)c4O[C@H]2[C@@H](O)C=C[C@H]3[C@H]1C5 [MORPHINE]	1	–	–	–	–
CC(=O)Oc1ccc2c(c1)[C@@]1(C)CCCCC(C2)[C@@H]1N.Cl	0.44	10 mg/kg	40 mg/kg	–	–
C[C@@]12CC=CCC(Cc3ccc(O)cc31)[C@@H]2N.Cl	1.26	6.25 mg/kg	–	–	–
Br.C[C@@]12Cc3ccccc3CCC(Cc3ccc(O)cc31)C2N (some centres undefined)	–	25 mg/kg	–	–	–
CC[C@@]12CC=CCC(Cc3ccc(O)cc31)[C@@H]2N	2.53	1.75 mg/kg	6.25 mg/kg	–	–
COc1ccc2c(c1)[C@@]1(C)Cc3ccccc3CC(C2)C1N.Cl (some centres undefined)	0.31	14.5 mg/kg	–	–	–
COc1ccc2c(c1)[C@@]1(C)Cc3ccccc3CCC(C2)C1N.O=C(O)/C=C/C(=O)O (some centres undefined)	–	25 mg/kg	–	–	inactive
CCC(=O)O[C@](Cc1ccccc1)(c1ccccc1)[C@H](C)CN(C)C [PROPOXYPHENE]	–	10.4 mg/kg	–	–	–
CC[C@@]12CC=CCC(Cc3ccc(OC)cc31)[C@@H]2NC.I	–	25 mg/kg	–	–	–
CC[C@@]12CC=CCC(Cc3ccc(OC)cc31)[C@@H]2N(C)C.Cl	–	50 mg/kg	–	inactive	–
